ChEMBL document CHEMBL3102746, “Anticomplement monoterpenoid glucosides from the root bark of Paeonia suffruticosa” (J Nat Prod, 2014)
Active and inactive are the calls of the source. No cut-off for these calls is given here.

How the values were obtained:
Assay type in all cases: functional, cell-based
[1] = Anticomplement activity in New Zealand White rabbit erythrocytes assessed as concentration required for 50% hemolytic inhibition by alternative pathway after 30 mins; conditions: Oryctolagus cuniculus, Erythrocyte
How it was run: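 Samples diluted in GVB-Mg-EGTA and preincubated with 1:10 normal human serum at 37 °C for 10 min. Rabbit erythrocytes (3.0 × 10^8 cells/mL) then added for 30 min at 37 °C. Lysis read as supernatant OD at 405 nm. AP50 expressed as 50% inhibitory concentration. Heparin served as positive control.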

[2] = Anticomplement activity in sheep erythrocytes assessed as concentration required for 50% hemolytic inhibition by classical pathway after 30 mins by spectrophotometry; conditions: Ovis aries; Erythrocyte
How it was run: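 Sheep erythrocytes sensitized with rabbit anti-sheep erythrocyte antibodies in GVB2+. Test sample dilutions in GVB2+ preincubated with guinea pig serum (1:80) at 37 °C for 10 min, then EA added for 30 min at 37 °C. Supernatant OD read at 405 nm. Blank, 100% lysis and sample controls included. CH50 taken from mean of triplicates at each concentration. Heparin served as positive control.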

[3] = Anticomplement activity in sheep erythrocytes in C9-depleted serum assessed as inhibition of hemolysis by classical pathway at 0.45 mM after 30 mins compound treated in normal human serum; conditions: Ovis aries, Erythrocyte
[4] = Anticomplement activity in sheep erythrocytes in C3-depleted serum assessed as inhibition of hemolysis by classical pathway at 0.45 mM after 30 mins compound treated in normal human serum; conditions: Ovis aries, Erythrocyte
[5] = Anticomplement activity in sheep erythrocytes in C1q-depleted serum assessed as inhibition of hemolysis by classical pathway at 0.45 mM after 30 mins compound treated in normal human serum; conditions: Ovis aries, Erythrocyte
[6] = Anticomplement activity in sheep erythrocytes in C5-depleted serum assessed as inhibition of hemolysis by classical pathway at 0.45 mM after 30 mins compound treated in normal human serum; conditions: Ovis aries, Erythrocyte
[7] = Anticomplement activity in sheep erythrocytes in C3-depleted serum assessed as hemolysis by classical pathway at 1.09 mM after 30 mins compound treated in normal human serum; conditions: Ovis aries, Erythrocyte
[8] = Anticomplement activity in sheep erythrocytes in C1q-depleted serum assessed as hemolysis by classical pathway at 1.09 mM after 30 mins compound treated in normal human serum; conditions: Ovis aries, Erythrocyte
[9] = Anticomplement activity in sheep erythrocytes in C2-depleted serum assessed as hemolysis by classical pathway at 1.09 mM after 30 mins compound treated in normal human serum; conditions: Ovis aries, Erythrocyte
[10] = Anticomplement activity in sheep erythrocytes in C5-depleted serum assessed as hemolysis by classical pathway at 1.09 mM after 30 mins compound treated in normal human serum; conditions: Ovis aries, Erythrocyte
[11] = Anticomplement activity in sheep erythrocytes in C4-depleted serum assessed as hemolysis by classical pathway at 1.09 mM after 30 mins compound treated in normal human serum; conditions: Ovis aries, Erythrocyte
[12] = Anticomplement activity in sheep erythrocytes in C9-depleted serum assessed as hemolysis by classical pathway at 1.09 mM after 30 mins compound treated in normal human serum; conditions: Ovis aries, Erythrocyte
[13] = Anticomplement activity in sheep erythrocytes in C9-depleted serum assessed as inhibition of hemolysis by classical pathway at 0.54 mM after 30 mins compound treated in normal human serum; conditions: Ovis aries, Erythrocyte
[14] = Anticomplement activity in sheep erythrocytes in C5-depleted serum assessed as inhibition of hemolysis by classical pathway at 0.54 mM after 30 mins compound treated in normal human serum; conditions: Ovis aries, Erythrocyte
[15] = Anticomplement activity in sheep erythrocytes in C3-depleted serum assessed as inhibition of hemolysis by classical pathway at 0.54 mM after 30 mins compound treated in normal human serum; conditions: Ovis aries, Erythrocyte
[16] = Anticomplement activity in sheep erythrocytes in C1q-depleted serum assessed as inhibition of hemolysis by classical pathway at 0.54 mM after 30 mins compound treated in normal human serum; conditions: Ovis aries, Erythrocyte

| Structure (SMILES) | inhibition [1] | inhibition [2] | AP50 [1] [mM] | INH [2] [mM] | further results |
| --- | --- | --- | --- | --- | --- |
| CO[C@H]1O[C@@]2(C)CC(=O)[C@H]3C[C@]2(O[C@@H]2O[C@H](COC(=O)c4ccccc4)[C@@H](O)[C@H](O)[C@H]2O)[C@]13COC(=O)c1ccccc1 | inactive | inactive |  |  |  |
| C[C@@]12C[C@@]3(O)O[C@@H](O1)[C@]1(COC(=O)c4ccc(O)cc4)[C@H]3C[C@@]12O[C@@H]1O[C@H](COC(=O)c2cc(O)c(O)c(O)c2)[C@@H](O)[C@H](O)[C@H]1O |  |  | 0.25 | 0.14 | inhibition [3]: inactive; inhibition [4]: Active; inhibition [5]: Active; inhibition [6]: Active |
| COc1cc(C(=O)OC[C@H]2O[C@@H](O[C@@]34C[C@H]5[C@@]3(CO)[C@H]3O[C@]5(O)C[C@]4(C)O3)[C@H](O)[C@@H](O)[C@@H]2O)ccc1O |  |  | 1.12 | 0.89 |  |
| C[C@@]12C[C@@]3(O)OC(O1)[C@]1(COC(=O)c4ccc(O)cc4)[C@@H]3C[C@@]21O[C@@H]1O[C@H](COC(=O)c2ccccc2)[C@@H](O[C@@H]2O[C@H](CO)[C@@H](O)[C@H](O)[C@H]2O)[C@H](O)[C@H]1O |  |  | 0.43 | 0.33 | Activity [7]: < 10%; Activity [8]: < 10%; Activity [9]: 80.1%; Activity [10]: < 10%; Activity [11]: 89.3%; Activity [12]: < 10% |
| COc1ccc(C(=O)OC[C@]23C4O[C@]5(OC)C[C@](C)(O4)[C@]2(O[C@@H]2O[C@H](COC(=O)c4ccccc4)[C@@H](O)[C@H](O)[C@H]2O)C[C@H]53)cc1 | inactive | inactive |  |  |  |
| CO[C@@H]1O[C@@]2(C)CC(=O)[C@H]3C[C@]2(O[C@@H]2O[C@H](COC(=O)c4ccccc4)[C@@H](O)[C@H](O)[C@H]2O)[C@]13COC(=O)c1ccccc1 | inactive | inactive |  |  |  |
| COc1ccc(C(=O)OC[C@H]2O[C@@H](O[C@]34C[C@@H]5C(=O)C[C@]3(C)O[C@H](OC)[C@]54COC(=O)c3ccccc3)[C@H](O)[C@@H](O)[C@@H]2O)cc1 | inactive | inactive |  |  |  |
| COc1ccc(C(=O)OC[C@]23[C@H]4O[C@]5(O)C[C@](C)(O4)[C@@]2(O[C@@H]2O[C@H](CO)[C@@H](O)[C@H](O)[C@H]2O)C[C@H]35)cc1 |  |  | 3.67 | 2.67 |  |
| COc1ccc(C(=O)OC[C@H]2O[C@@H](O[C@]34C[C@@H]5[C@@]6(O)C[C@]3(C)OC(O6)[C@]54COC(=O)c3ccc(O)cc3)[C@H](O)[C@@H](O)[C@@H]2O)cc1 |  |  | 0.97 | 0.41 |  |
| COc1ccc(C(=O)OC[C@@]23[C@@H](OC)O[C@@]4(C)CC(=O)[C@H]2C[C@]34O[C@@H]2O[C@H](COC(=O)c3ccccc3)[C@@H](O)[C@H](O)[C@H]2O)cc1 | inactive | inactive |  |  |  |
| C[C@@]12C[C@@]3(O)O[C@@H](O1)[C@]1(COC(=O)c4ccccc4)[C@H]3C[C@@]12O[C@@H]1O[C@H](COC(=O)c2ccccc2)[C@@H](O[C@@H]2O[C@H](CO)[C@@H](O)[C@H](O)[C@H]2O)[C@H](O)[C@H]1O | inactive |  |  | 2.29 |  |
| C[C@@]12C[C@@]3(O)O[C@@H](O1)[C@]1(COC(=O)c4ccccc4)[C@@H]3C[C@]12O[C@@H]1O[C@H](COC(=O)c2ccc(O)cc2)[C@@H](O)[C@H](O)[C@H]1O |  |  |  | 0.52 |  |
| CO[C@]12C[C@]3(C)O[C@H](O1)[C@]1(COC(=O)c4ccc(O)cc4)[C@H]2C[C@@]13O[C@@H]1O[C@H](CO)[C@@H](O)[C@H](O)[C@H]1O | inactive | inactive |  |  |  |
| COc1ccc(C(=O)OC[C@H]2O[C@@H](O[C@]34C[C@@H]5[C@@]6(O)C[C@]3(C)OC(O6)[C@]54COC(=O)c3ccccc3)[C@H](O)[C@@H](O)[C@@H]2O)cc1 |  |  | 2.82 | 2.36 |  |
| CO[C@]12C[C@]3(C)OC(O1)[C@]1(COC(=O)c4ccccc4)[C@@H]2C[C@@]31O[C@@H]1O[C@H](COC(=O)c2ccccc2)[C@@H](O)[C@H](O)[C@H]1O | inactive | inactive |  |  |  |
| COc1ccc(C(=O)OC[C@]23C4O[C@]5(O)C[C@](C)(O4)[C@]2(O[C@@H]2O[C@H](COC(=O)c4ccccc4)[C@@H](O)[C@H](O)[C@H]2O)C[C@H]53)cc1 |  |  | 1.6 | 1.29 |  |
| C[C@@]12C[C@@]3(O)O[C@@H](O1)[C@]1(COC(=O)c4ccccc4)[C@@H]3C[C@]12O[C@@H]1O[C@H](COC(=O)c2cc(O)c(O)c(O)c2)[C@@H](O)[C@H](O)[C@H]1O |  |  | 0.32 | 0.21 | inhibition [13]: inactive; inhibition [14]: Active; inhibition [15]: Active; inhibition [16]: Active |
| COc1cc(C(=O)OC[C@H]2O[C@@H](O[C@@]34C[C@H]5[C@@]3(COC(=O)c3ccccc3)[C@H]3O[C@]5(O)C[C@]4(C)O3)[C@H](O)[C@@H](O)[C@@H]2O)ccc1O |  |  |  | 2.02 |  |
| C[C@@]12C[C@@]3(O)O[C@@H](O1)[C@]1(COC(=O)c4ccc(O)cc4)[C@@H]3C[C@]12O[C@@H]1O[C@H](CO)[C@@H](O)[C@H](O)[C@H]1O |  |  | 3.29 | 2.28 |  |
| C[C@@]12C[C@@]3(O)OC(O1)[C@]1(COC(=O)c4ccc(O)cc4)[C@@H]3C[C@@]21O[C@@H]1O[C@H](COC(=O)c2ccccc2)[C@@H](O)[C@H](O)[C@H]1O |  |  | 0.85 | 0.58 |  |
| CO[C@H]1O[C@@]2(C)CC(=O)[C@@H]3C[C@@]2(O[C@@H]2O[C@H](CO)[C@@H](O)[C@H](O)[C@H]2O)[C@]13COC(=O)c1ccc(O)cc1 | inactive | inactive |  |  |  |
| C[C@@]12C[C@@]3(O)O[C@@H](O1)[C@]1(COC(=O)c4ccc(O)cc4)[C@H]3C[C@@]12O[C@@H]1O[C@H](COC(=O)c2ccc(O)cc2)[C@@H](O)[C@H](O)[C@H]1O |  |  | 0.67 | 0.34 |  |
